The values below come from ChEMBL document CHEMBL3102721, “Napyradiomycin derivatives, produced by a marine-derived actinomycete, illustrate cytotoxicity by induction of apoptosis” (J Nat Prod, 2014).

The test system of test [1] is HCT-116. Nature of the test: Induction of apoptosis in human HCT116 cells at 4 uM after 24 hrs by Yo-Pro-1/PI staining-based FACS flow cytometric analysis. The format is functional, cell-based. In a few lines:
(§1)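 HCT116 cells were grown in McCoy's medium with 10% FBS at 37 °C, 5% CO2, to 50% confluence, then treated for 24 h. They were trypsinized, washed in cold PBS and brought to ~1×10^6 cells/mL. Staining was 30 min on ice with 0.1 μM Yo-Pro-1 (apoptotic) and 3 μg/mL PI (necrotic), final concentrations. Flow cytometry used 488 nm excitation. Gates were set with DMSO and 10 μM camptothecin (24 h) controls, excluding debris.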
A general note: A flow cytometer gives signals particle by particle.

Test [2] has as its system HCT-116. Nature of the test: Antiproliferative activity against human HCT116 cells assessed as cell viability after 72 hrs by MTS assay. The format is functional, cell-based. To be noted: HCT-116, 72 h. Summed up:
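HCT-116 cells plated, left overnight at 37 °C in 5% CO2/air, then given compound from 10 mg/mL DMSO stock at 100 μM top concentration with serial dilution. After 72 h, MTS/PMS added for 3 h and formazan read at 490 nm. IC50 with 95% CI calculated from viability. Etoposide positive control, DMSO negative control.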
A general note: Formazan colour is commonly taken as a measure of viable cells.

Test [3] has as its system HCT-116. In words: Induction of apoptosis in human HCT116 cells after 24 hrs by Yo-Pro-1/PI staining-based FACS flow cytometric analysis. The format is functional, cell-based. In a few lines: as §1
Test [4] has as its system HCT-116. Nature of the test: Induction of cell death in human HCT116 cells at 32 uM after 24 hrs by Yo-Pro-1/PI staining-based FACS flow cytometric analysis. The format is functional. In a few lines: as §1
Test [5] deals with HCT-116. Nature of the test: Induction of apoptosis in human HCT116 cells at 1 to 16 uM after 24 hrs by Yo-Pro-1/PI staining-based FACS flow cytometric analysis. The format is functional, cell-based. In a few lines: as §1
Test [6] concerns HCT-116. In words: Induction of cell death in human HCT116 cells at 1 to 16 uM after 24 hrs by Yo-Pro-1/PI staining-based FACS flow cytometric analysis. It is filed as functional. Summed up: as §1

Active and inactive are the calls of the source. No cut-off for these calls is given here. Bounds are passed on as bounds.

As a reminder, the IC50 is the concentration at which inhibition is half-maximal. With `C=C1CC[C@H](Cl)C(C)(C)[C@@H]1C[C@@]12OC(C)(C)[C@H](Cl)C[C@]1(Cl)C(=O)c1c(cc(O)c(C)c1O)C2=O`, the result in the test with HCT-116 [1] was Active. In addition, the IC50 in the test with HCT-116 [2] came to 3 µM. Also, the Activity entry in the test with HCT-116 [3] is “Dose-dependent effect”.

Regarding `CC1=C(O)C2=C(C(=O)[C@]3(C[C@H]4C(C)(C)[C@@H](Cl)CC[C@]4(C)O)OC(C)(C)[C@H](Cl)C[C@]3(Cl)C2=O)C(=[N+]=[N-])C1=O`, in the test on HCT-116 [2], the IC50 was less than 1 µM.

`C=C1CC[C@H](Cl)C(C)(C)[C@@H]1C[C@@]12OC(C)(C)[C@H](Cl)C[C@]1(Cl)C(=O)c1c(O)cc(O)cc1C2=O`: the IC50 in the test with HCT-116 [2] amounted to 2 µM.

For `Cc1c(O)cc2c(c1O)C(=O)[C@@]1(Cl)C[C@@H](Cl)C(C)(C)O[C@@]1(C[C@H]1C(C)(C)[C@H]3CC[C@]1(C)O3)C2=O`, the outcome in the test on HCT-116 [1] was Active. Besides, the IC50 with HCT-116 [2] was 17 µM. Further, the Activity result in the test on HCT-116 [3] was “Dose-dependent effect”.

As to `Cc1c(O)cc2c(c1O)C(=O)[C@@]1(Cl)C[C@@H](Br)C(C)(C)O[C@@]1(C[C@H]1C(C)(C)[C@H]3CC[C@]1(C)O3)C2=O`, in the test on HCT-116 [2], the IC50 is more than 100 µM.

As for `Cc1c(O)cc2c(c1O)C(=O)C1C[C@@H](Cl)C(C)(C)O[C@@]1(C[C@H]1C(C)(C)[C@@H](Cl)CC[C@]1(C)O)C2=O` (stereo partly drawn), in the test on HCT-116 [2], the IC50 was more than 100 µM.

`C=C1CC[C@H](Cl)C(C)(C)[C@@H]1C[C@@]12OC(C)(C)[C@H](Cl)C[C@]1(Cl)C(=O)C1=C(C2=O)C(=[N+]=[N-])C(=O)C(C)=C1O`: in the test with HCT-116 [4], the result was Active. Besides, the IC50 in the test on HCT-116 [2] was less than 1 µM. Also, the Activity result in the test with HCT-116 [3] is “Dose-dependent effect”.

For `COc1cc([C@@H]2c3cc4c(cc3[C@@H](O[C@@H]3O[C@@H]5CO[C@@H](C)O[C@H]5[C@H](O)[C@H]3O)[C@H]3COC(=O)[C@H]23)OCO4)cc(OC)c1O` [ETOPOSIDE], in the test with HCT-116 [2], the IC50 turned out to be 1 µM.

Turning to `Cc1c(O)cc2c(c1O)C(=O)C1=C[C@@H](Cl)C(C)(C)O[C@@]1(C[C@H]1C(C)(C)[C@@H](Cl)CC[C@]1(C)O)C2=O`, the IC50 in the test on HCT-116 [2] is more than 100 µM.

With `C=C1CC[C@H](Br)C(C)(C)[C@@H]1C[C@@]12OC(C)(C)[C@H](Cl)C[C@]1(Cl)C(=O)c1c(O)cc(O)cc1C2=O`, the IC50 in the test on HCT-116 [2] is 3 µM.

For `CC1(C)O[C@@]2(C[C@H]3C(C)(C)[C@@H](Cl)CC[C@]3(C)O)C(=O)c3cc(O)cc(O)c3C(=O)[C@@]2(Cl)C[C@H]1Cl`, the IC50 in the test on HCT-116 [2] amounted to 10 µM.

`Cc1c(O)cc2c(c1O)C(=O)[C@@]1(Cl)C[C@@H](Cl)C(C)(C)O[C@@]1(C[C@H]1C(C)(C)[C@@H](Cl)CC[C@]1(C)O)C2=O`: the outcome with HCT-116 [5] and in the test on HCT-116 [6] was Active. For the same compound, the IC50 in the test on HCT-116 [2] was 15 µM. The Activity entry with HCT-116 [3] is “Dose-dependent effect”.

`CC(C)=CCC/C(C)=C/C[C@@]12OC(C)(C)[C@H](Br)C[C@]1(Cl)C(=O)c1c(cc(O)c(C)c1O)C2=O`: in the test on HCT-116 [2], the IC50 stood at 6 µM.

Consider `Cc1c(O)cc2c(c1O)C(=O)[C@H]1C[C@@H](Br)C(C)(C)O[C@@]1(C[C@H]1C(C)(C)[C@@H](Br)CC[C@]1(C)O)C2=O`, for which, in the test on HCT-116 [2], the IC50 was 49 µM.
